Pf gamet viab = late stage P. falciparum gametocyte viability inhibitors, primary screen, ATP luminescence, HTS; inhibition, % at 10.9 µM; 150,000 compounds, 0.065% hits; P. falciparum stage V gametocytes, 24 h; AID 743093, 2013;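 active = inhibition above the mean plus 3 SD of compounds within the control limits, set per campaign, cut at about 38% in these data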
Calb biofilm kill = clotrimazole potentiators killing C. albicans biofilm, primary screen, 4-compound mixtures; C. albicans biofilm persisters + clotrimazole, fluorescence viability; primary screen in compound mixtures of four per well; inhibition, % at 7.6 µM; 120,000 compounds, 0.02% hits; AID 1242, 2008;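 active = inhibition above 30.3% in the primary screen of four-compound pools, then above 30% when the compound was retested; inconclusive = passed the primary limit but could not be retested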;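 also: compounds exposed to preformed 24 h biofilms for 48 h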
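Probe or stimulus – Clotrimazole 50 µg/mL co-treatment · System – C. albicans biofilms · Schedule – 24 h biofilm formation, then 48 h compound exposure, 37 °C · Evaluation – percent inhibition of biofilm viability · Technique – 2-h Alamar Blue fluorescence, 535/590 nm excitation/emission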
ROMK primary = ROMK potassium channel modulators, primary screen, cell-based, thallium flux, MLSMR library. ATP-sensitive inward rectifier potassium channel 1 (Homo sapiens), P48048. Tet-inducible ROMK, thallium flux fluorescence; actives lie on both sides. AID 1918, 2009. B-score at 10 µM. 130,000 compounds, 2% hits;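 active = signal ratio slope over the read window, or its plate-corrected B-score, at least 3 SD from the plate mean, either direction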;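 also: B-score of the F/F0 ratio slope over 7 to 12 s after thallium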
Target sequence (P48048 whole entry, looked up): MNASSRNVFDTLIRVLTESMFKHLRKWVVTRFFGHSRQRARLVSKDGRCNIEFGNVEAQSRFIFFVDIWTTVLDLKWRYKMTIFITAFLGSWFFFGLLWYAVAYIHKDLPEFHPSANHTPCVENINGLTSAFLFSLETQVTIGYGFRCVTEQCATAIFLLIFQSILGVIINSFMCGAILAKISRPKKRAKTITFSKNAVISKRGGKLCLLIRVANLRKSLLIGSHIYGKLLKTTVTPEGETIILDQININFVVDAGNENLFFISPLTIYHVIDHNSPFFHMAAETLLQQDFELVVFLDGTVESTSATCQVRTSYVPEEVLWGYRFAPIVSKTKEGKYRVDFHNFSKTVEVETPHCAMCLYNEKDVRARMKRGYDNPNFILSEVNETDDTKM
ROMK retest = ROMK channel modulator hit retest, confirmation, cell-based, thallium flux, duplicate, resupplied hits. 3,000 compounds, 54% hits. fluorescence ratio; active compounds read low. normalized thallium flux (F/F0 slope) at 10 µM. shares compounds with ROMK primary;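 active = Flux at 10 µM at least 3 SD below or above vehicle control mean in one or both replicates; inconclusive = no clear call, values can overlap the other calls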
Numbers stand for hits; 0 = inactive; ? = inconclusive; - = no result given. Shown is part of a subset that was picked to be rich in hits.

SMILES | Pf gamet viab | Calb biofilm kill | ROMK primary | ROMK retest
CCCCN(CCCC)C(=O)CSc1nnc2n(C)c(=O)c3c4c(sc3n12)CCCC4 | - | - | -3.62 | 0.049
C=C(C)CSc1nc2sc3c(c2c(=O)n1C1CCCCC1)CCN(C)C3 | 0 | 0 | - | 0.065
CCOc1cc2oc(=O)c3c(c2cc1Cl)CCC3 | - | - | 0 | 0
CCCc1ccc(Oc2cn[nH]c2-c2ccc(O)c(C)c2O)cc1 | - | - | -4 | 0.058
CCOC(=O)C(C)Oc1cccc2c(=O)n(CC(=O)NCc3ccco3)ccc12 (stereo not drawn) | - | - | - | 0
Cc1ccccc1-c1cc(C(=O)O)nn1CC1CC(c2cccc([N+](=O)[O-])c2)=NO1 (stereo not drawn) | 0 | - | - | -
CCOC(=O)c1c(CN2CCN(C)CC2)n(-c2ccccc2)c2cc(Br)c(O)cc12 | 0 | 0 | 0 | -
COc1ccc([C@H]2CC(=O)C=C(c3cccc(C#N)c3)C2)cc1 | 0 | - | - | -
CN(/C=C/C(=C\C=[N+](C)c1ccccc1)OCCCS(=O)(=O)[O-])c1ccccc1 | 0 | 0 | -3.12 | 0.0607
N#Cc1c(Nc2ccc(Cl)cc2)s[nH]c1=O | 0 | 0 | -12 | 0.065
CC1=C(C(=O)OC2CCCCC2)C(c2ccco2)C2=C(CC(C)(C)CC2=O)N1 (stereo not drawn) | 0 | - | - | 0
O=C(NN1CC(=O)N(c2cc(Cl)cc(Cl)c2)CC1=O)c1cccs1 | 0 | 0 | 0 | -
Cc1ccc(NC(=O)c2ccccc2NS(=O)(=O)c2ccc(Cl)s2)cc1 | 0 | 0 | 0 | -
CC/C(C)=N/Oc1nc(C)cc(C)n1 | 0 | 0 | - | -
COc1ccc(NC(=S)NC(=O)c2csnn2)cc1 | 0 | 0 | - | -
O=C(COc1ccccc1)Nc1cc(NC(=O)COc2ccccc2)cc(C(=O)O)c1 | 0 | - | - | -
O=C(NC1CCCCC1)N(C1=NCCCCC1)c1ccc(Br)cc1 | - | 0 | - | -
O=C(Nc1nnc(-c2ccccc2F)s1)C1CCN(S(=O)(=O)c2ccc(Cl)cc2)CC1 | 0 | 0 | - | 0
O=C(O)/C=C/c1cnc2ccccc2c1 | - | 0 | 0 | -
CCOC(=O)c1c(C)n(C)c2ccc(OC)c(NC(=O)CCN3CCC(Cc4ccccc4)CC3)c12 | 0 | 0 | - | 0.063
O=C(CN1CCOCC1)N/N=C/c1ccc(-c2cccc(Cl)c2Cl)o1 | 0 | 0 | - | -
COC(=O)c1ccc(CNC(=O)COC(=O)c2ccc(N(C)C)cc2)cc1 | 0 | 0 | 0 | -
CCc1nc(SCC(=O)Nc2ccc(N(C)C)cc2)c2ccccc2n1 | 0 | 0 | 0 | -
NC(=O)C1CCN(c2ncc(C(F)(F)F)cc2Cl)CC1 | 0 | 0 | 0 | -
CCc1nnc(NC(=O)CN2CCN(Cc3ccc(C)cc3)CC2)s1 | 0 | - | - | -
SMILES | Pf gamet viab | Calb biofilm kill | ROMK primary | ROMK retest
COCCNC(=O)/C(C#N)=C/c1ccc(O)c([N+](=O)[O-])c1 | 0 | 0 | 0 | -
CCc1ccccc1NC(=O)CN(C)C(=O)CSc1nc2cc(Cl)ccc2s1 | 0 | 0 | 0 | -
O=C1CC(/C=C/c2ccc([N+](=O)[O-])cc2)=Nc2ccccc2N1 | 0 | 0 | - | 0.0568
O=C(Nc1ccc(F)cc1F)NC1CCN(Cc2c(F)cccc2Cl)CC1 | 0 | 0 | - | -
Cc1oc(-c2ccccc2F)nc1CN1CCC(C(=O)NC2CCCCCCC2)CC1 | - | - | -4.6 | 0.058
c1ccc(Oc2cccc(Oc3ccccc3)n2)cc1 | 0 | - | - | -
CN(/C=C/C(=C/C=[N+](C)c1ccccc1)OCCCS(=O)(=O)[O-])c1ccccc1 | 0 | 0 | -3.46 | 0.0558
Cc1ccc(NS(=O)(=O)c2cc([N+](=O)[O-])ccc2NNC(=S)Nc2cc(C)ccc2C)c(C)c1 | - | 0 | - | 0.064
CCOC(=O)c1c(C)n(C)c2ccc(OC)c(NC(=O)CN3CCSCC3)c12 | - | - | 0 | -
COc1ccc(CNCCC(c2ccccc2)c2ccc3c(c2)OCO3)cc1 (stereo not drawn) | 0 | - | - | 0.053
COc1ccc(NC(=O)c2ccc(-c3nn(C)c(=O)c4ccccc34)cc2)cc1C(N)=O | 0 | 0 | - | -
O=C(Nc1ccc(N2CCN(c3ncccc3C(F)(F)F)CC2)nc1)c1cccs1 | 0 | 0 | - | 0
Cc1cc(C)nc(SCC(=O)N/N=C/c2cccs2)n1 | 0 | 0 | - | -
CCOC(=O)N1CCN(c2ccc(S(=O)(=O)N(Cc3ccccc3)Cc3ccccc3)cn2)CC1 | - | - | - | 0
CCC1=NN(C(=O)COc2ccccc2)C(O)(c2ccc(Br)cc2)C1 (stereo not drawn) | - | 0 | 0 | -
Cc1c(NC(N)=O)c(=O)n(-c2ccccc2)n1C | 0 | 0 | 0 | -
Cc1ccnc2ccc(SC(F)(F)F)cc12 | 0 | 0 | 0 | -
COc1ccccc1-n1c(SCC(=O)N2CCc3ccccc32)nc2c(c1=O)SCC2 | - | - | - | 0.0576
Cc1ccc(S(=O)(=O)N2CCC(=O)N(C(COCc3ccc(Cl)cc3)Cc3ccccc3)CC2)cc1 (stereo not drawn) | - | 0 | -4.37 | ?
COc1cc(/C=C2/C(=O)NN(c3ccc(Cl)cc3)C2=O)ccc1OC(=O)c1ccco1 | 0 | 0 | -3.3 | 0
O=C(OCn1ncc(Br)c(Br)c1=O)c1ccccc1Cl | - | - | 0 | -
CCOC(=O)CSC1=C(C#N)C(c2ccccc2OCC)C(C(=O)OCC)C(=O)N1 (stereo not drawn) | - | - | 0 | -
Cc1ccc(NNC(=O)c2cc(C(C)(C)C)nn2Cc2ccccc2)cc1 | 0 | 0 | - | -
CC1=Nc2ccccc2N=C(NC(=O)CSC(=S)N2CCCCC2)C1c1ccccc1 (stereo not drawn) | 0 | 0 | 0 | -
Cc1ccccc1-c1nnc(SCCOc2ccc3c(C)cc(=O)oc3c2)o1 | - | - | 0 | -
SMILES | Pf gamet viab | Calb biofilm kill | ROMK primary | ROMK retest
Cc1cccc(OCCCCCN2CCOCC2)c1 | 0 | - | - | -
Cc1csc(NC(=O)c2cc(-c3ccccc3)nc3ccccc23)n1 | - | 0 | - | 0
COc1ccccc1N1CCN(C2CCC(C)CC2)CC1 (stereo not drawn) | 0 | - | - | -
CN1CCN(c2ccccc2NC(=O)c2ccc(-c3cccc([N+](=O)[O-])c3)o2)CC1 | 0 | 0 | -2.4 | 0.059
COC(=O)c1ccc(NC(=O)CS(=O)(=O)c2ccccc2)cc1 | 0 | - | - | -
COC(=O)/C=C1/SC(=NC(=O)c2ccccc2)NC1=O | 0 | 0 | - | -
CCOCCCNC(=O)/C(C#N)=C/c1cc(C)c(O)c(C)c1 | 0 | 0 | 0 | -
Nc1c(C(=O)NCC2CCCO2)sc(=S)n1-c1ccccc1 (stereo not drawn) | - | - | 0 | -
COc1ccccc1NC(C)C(=O)N/N=C/c1ccccc1OCc1cccc(Br)c1 (stereo not drawn) | 0 | 0 | 0 | -
COc1ccccc1-n1cnc2cc(NCc3ccccc3O)ccc21 | 0 | 0 | - | -
O=C(/C(=C/c1cccnc1)n1ccnc1)c1ccc(Cl)cc1Cl | 0 | 0 | -5.6 | 0.03
CN1/C(=C\C=N\O)C(C)(C)c2ccccc21 | 0 | 0 | 0 | -
COc1ccccc1NC(=O)c1ccc(NC(=O)COC(=O)C2(C)CC2(Cl)Cl)cc1 (stereo not drawn) | - | 0 | 0 | -
O=C(/C=C/c1ccccc1)CC(O)(c1ccccc1)C(F)(F)C(F)F (stereo not drawn) | 0 | - | 0 | -
O=C(c1cccc(C(F)(F)F)c1)N1CCc2c([nH]c3ccccc23)C1C(F)(F)F (stereo not drawn) | 0 | 0 | - | -
COc1ccccc1CN=Cc1[nH]c2ccc(Br)c(Cl)c2c1O | 0 | - | -3.6 | 0.044
Cc1cc(-c2nn(-c3ccccc3F)cc2CN2CCN(c3ccncc3)CC2)c(C)s1 | - | 0 | -3.05 | 0.0635
O=C1N=C(N2CCc3ccccc3C2)S/C1=C\c1cccc(O)c1 | 0 | 0 | - | -
O=C(Oc1ccc(Nc2ncnc3ccccc23)cc1)c1cccnc1 | 0 | 0 | -2.9 | 0.065
Cc1ccc(OCCSc2nc3ccccc3n2CC(=O)O)cc1 | 0 | - | - | -
O=C(NCCO)/C(=C/c1cccc([N+](=O)[O-])c1)NC(=O)c1ccco1 | 0 | 0 | 0 | -

Screening data as filed in PubChem.
